7 compounds from ChEMBL document CHEMBL1137056, “Synthesis of fluorinated analogues of SJG-136 and their DNA-binding potential” (Bioorg Med Chem Lett, 2004) can be followed below.

Each structure is given as a SMILES string.

Common to all, as to format: functional
The species entered for assay [1] is Bos taurus. The assay can be described thus: Increase in melting point temperature after 18 hr of incubation [1:5] as measurement of DNA binding affinity using calf thymus DNA. Put shortly:
(§1)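 Thermal denaturation of calf thymus DNA, 100 µM DNA with 20 µM ligand (1:5 ligand:DNA molar ratio). Buffer was aqueous 10 mM sodium phosphate with 1 mM EDTA, pH 7.00. Mixtures were incubated at 37°C for the stated time, then the shift in helix melting temperature versus DNA alone was recorded. DNA-only Tm is the mean of 10 determinations.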

The species entered for assay [2] is Bos taurus. The assay can be described thus: Increase in melting point temperature after 0h of incubation [1:5 ratio] as measurement of DNA binding affinity using calf thymus DNA. Put shortly:
as §1

The species entered for assay [3] is Bos taurus. The assay can be described thus: Increase in melting point temperature after 36 hr of incubation [1:5] as measurement of DNA binding affinity using calf thymus DNA. Put shortly: as §1

For the compound `COc1cc2c(cc1OCCCCOc1cc3c(cc1OC)C(=O)N1CC(=C(F)F)C[C@H]1C=N3)N=C[C@@H]1CC(=C(F)F)CN1C2=O`, the thermal shift (ΔTm) in assay [1] amounted to 5.2 °C; in assay [2], 2.1 °C; in assay [3] it was 6.5 °C.

Consider `COc1cc2c(cc1OCCCCCOc1cc3c(cc1OC)C(=O)N1CC(=C(F)F)C[C@H]1C=N3)N=C[C@@H]1CC(=C(F)F)CN1C2=O`, for which the ΔTm stood at 19.2 °C in assay [1], 16.2 °C in assay [2] and 21.3 °C in assay [3].

Regarding `C=C1C[C@H]2C=Nc3cc(OCCCOc4cc5c(cc4OC)C(=O)N4CC(=C)C[C@H]4C=N5)c(OC)cc3C(=O)N2C1`, the ΔTm amounted to 33.6 °C in assay [1] and 25.7 °C in assay [2].

For `COc1cc2c(cc1OCCCOc1cc3c(cc1OC)C(=O)N1CCC[C@H]1C=N3)N=C[C@@H]1CCCN1C2=O`, the ΔTm in assay [1] amounted to 15.1 °C; in assay [2], 10.2 °C; in assay [3], 15.7 °C.

For the compound `COc1cc2c(cc1O)N=C[C@@H]1CCCN1C2=O`, the shift in melting temperature (ΔTm) was 0.7 °C in assay [1], 0.3 °C in assay [2] and 0.7 °C in assay [3].

In the case of `COc1cc2c(cc1OCCCOc1cc3c(cc1OC)C(=O)N1CC(=C(F)F)C[C@H]1C=N3)N=C[C@@H]1CC(=C(F)F)CN1C2=O`, the results for the thermal shift (ΔTm) in assay [1], in assay [2] and in assay [3] were 24.6 °C, 20.8 °C and 24.9 °C, respectively.

Take `COc1cc2c(cc1O)N=C[C@@H]1CC(=C(F)F)CN1C2=O`: the thermal shift (ΔTm) is 1.7 °C in assay [1], 1 °C in assay [2] and 2.2 °C in assay [3].

Broadly, the ΔTm is the change in melting temperature against a reference sample.
